In ChEMBL document CHEMBL2390927, “Design, synthesis and antimicrobial evaluation of novel benzimidazole type of Fluconazole analogues and their synergistic effects with Chloromycin, Norfloxacin and Fluconazole” (2013):
In brackets after ≈: the same amount, converted by molar mass.

Key:
Staphylococcus aureus [1] = assay: Antibacterial activity against methicillin-resistant Staphylococcus aureus; format: functional
How it was run: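 Broth microdilution by two-fold serial dilution in 96-well plates following NCCLS. MRSA strain N315. Inoculum adjusted with sterile saline to 1 × 10⁵ CFU. Compounds were made up as DMSO stocks, then diluted in Mueller-Hinton broth. A DMSO plus inoculum well, without drug, was the growth control. Growth was read visually and spectrophotometrically, in triplicate. MIC is the lowest concentration giving complete inhibition of growth.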

Klebsiella pneumoniae = assay: Antibacterial activity against Klebsiella pneumoniae; format: functional
Staphylococcus aureus [2] = assay: Antibacterial activity against methicillin-resistant Staphylococcus aureus N315 after 24 hrs by two-fold serial dilution method; format: functional; details: N315, 24 h
Pseudomonas aeruginosa = assay: Antibacterial activity against Pseudomonas aeruginosa ATCC 27853 after 24 hrs by two-fold serial dilution method; format: functional; details: ATCC 27853, 24 h
How it was run: (§1)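 MIC taken as the lowest concentration giving complete growth inhibition, by standard two-fold serial dilution in 96-well plates following NCCLS. Stocks in DMSO, diluted in Mueller–Hinton broth. Inoculum adjusted with sterile saline to 1 × 10⁵ CFU. DMSO with inoculum and no drug served as solvent control. Growth read visually and spectrophotometrically, in triplicate.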

Candida = assay: Antifungal activity against Candida mycoderma after 24 hrs by two-fold serial dilution method; format: functional
How it was run: (§2)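 Spore suspension in sterile distilled water from one-day-old cultures on Sabouraud agar, final 1–5 × 10³ spore mL⁻¹. Compound stocks diluted in sterile RPMI 1640 as two-fold serial dilutions in microdilution plates. MIC is the lowest concentration completely inhibiting growth. Growth monitored visually and spectrophotometrically, in triplicate.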

Micrococcus luteus = assay: Antibacterial activity against Micrococcus luteus ATCC 4698 after 24 hrs by two-fold serial dilution method; format: functional; details: ATCC 4698, 24 h; how it was run: as §1
Staphylococcus aureus [3] = assay: Antibacterial activity against Staphylococcus aureus ATCC 6538 after 24 hrs by two-fold serial dilution method; format: functional; details: ATCC 6538, 24 h
Escherichia coli = assay: Antibacterial activity against Escherichia coli JM109 after 24 hrs by two-fold serial dilution method; format: functional; details: JM109, 24 h
Aspergillus flavus = assay: Antifungal activity against Aspergillus flavus after 24 hrs by two-fold serial dilution method; format: functional; how it was run: as §2
Bacillus subtilis = assay: Antibacterial activity against Bacillus subtilis ATCC 21216 after 24 hrs by two-fold serial dilution method; format: functional; details: ATCC 21216, 24 h; how it was run: as §1
Saccharomyces cerevisiae = assay: Antifungal activity against Saccharomyces cerevisiae after 24 hrs by two-fold serial dilution method; format: functional; how it was run: as §2
Salmonella typhi = assay: Antibacterial activity against Bacillus typhi after 24 hrs by two-fold serial dilution method; format: functional, Salmonella enterica subsp. enterica serovar Typhi; details: Salmonella enterica
How it was run: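 Two-fold serial dilution in 96-well plates following NCCLS; compounds dissolved in DMSO as stocks, then diluted in Mueller-Hinton broth; bacterial suspension adjusted with sterile saline to 1 × 10⁵ CFU; MIC taken as lowest concentration completely inhibiting growth, monitored visually and spectrophotometrically; DMSO-plus-inoculum well as solvent control; triplicate.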

Cyberlindnera jadinii = assay: Antifungal activity against Candida utilis after 24 hrs by two-fold serial dilution method; format: functional; details: Williopsis jadinii; how it was run: as §2
Bacillus = assay: Antibacterial activity against Bacillus proteus ATCC 13315 after 24 hrs by two-fold serial dilution method; format: functional; details: ATCC 13315, 24 h; how it was run: as §1
Candida albicans = assay: Antifungal activity against Candida albicans ATCC 76615 after 24 hrs by two-fold serial dilution method; format: functional; details: ATCC 76615, 24 h; how it was run: as §2

Compound | MIC (Staphylococcus aureus [1]) [µg/mL] | MIC (Klebsiella pneumoniae) [µg/mL] | MIC (Staphylococcus aureus [2]) [µg/mL] | MIC (Pseudomonas aeruginosa) [µg/mL] | MIC (Candida) [µg/mL] | MIC (Micrococcus luteus) [µg/mL] | MIC (Staphylococcus aureus [3]) [µg/mL] | MIC (Escherichia coli) [µg/mL] | MIC (Aspergillus flavus) [µg/mL] | MIC (Bacillus subtilis) [µg/mL] | MIC (Saccharomyces cerevisiae) [µg/mL] | MIC (Salmonella typhi) [µg/mL] | MIC (Cyberlindnera jadinii) [µg/mL] | MIC (Bacillus) [µg/mL] | MIC (Candida albicans) [µg/mL]
CCCCCCCCCCn1c(CNNC(=O)c2sc(C(=O)NNCc3nc4ccccc4n3CCCCCCCCCC)c(C)c2C)nc2ccccc21 | 2 (≈ 2.6 µM) |  |  |  |  |  |  |  |  |  |  |  |  |  | 
CCCC[C@H](CC(=O)NO)C(=O)N[C@@H](c1nc2ccccc2[nH]1)C(C)C |  | 0.5 (≈ 1.39 µM) |  |  |  |  |  |  |  |  |  |  |  |  | 
Fc1ccccc1NCc1nc2ccccc2[nH]1 |  |  | 32 (≈ 133 µM) | 128 (≈ 531 µM) | 32 (≈ 133 µM) | 64 (≈ 265 µM) | 16 (≈ 66.3 µM) | 32 (≈ 133 µM) | 32 (≈ 133 µM) | 32 (≈ 133 µM) | 32 (≈ 133 µM) | 64 (≈ 265 µM) | 64 (≈ 265 µM) | 64 (≈ 265 µM) | 32 (≈ 133 µM)
FC(F)(F)c1cccc(NCc2nc3ccccc3[nH]2)c1 |  |  | 16 (≈ 54.9 µM) | 64 (≈ 220 µM) | 16 (≈ 54.9 µM) | 32 (≈ 110 µM) | 16 (≈ 54.9 µM) | 32 (≈ 110 µM) | 16 (≈ 54.9 µM) | 32 (≈ 110 µM) | 32 (≈ 110 µM) | 32 (≈ 110 µM) | 32 (≈ 110 µM) | 16 (≈ 54.9 µM) | 32 (≈ 110 µM)
Fc1ccc(NCc2nc3ccccc3[nH]2)cc1 |  |  | 64 (≈ 265 µM) | 64 (≈ 265 µM) | 32 (≈ 133 µM) | 64 (≈ 265 µM) | 32 (≈ 133 µM) | 64 (≈ 265 µM) | 32 (≈ 133 µM) | 32 (≈ 133 µM) | 64 (≈ 265 µM) | 128 (≈ 531 µM) | 32 (≈ 133 µM) | 32 (≈ 133 µM) | 64 (≈ 265 µM)
Clc1ccc(NCc2nc3ccccc3[nH]2)cc1 |  |  | 32 (≈ 124 µM) | 128 (≈ 497 µM) | 64 (≈ 248 µM) | 32 (≈ 124 µM) | 64 (≈ 248 µM) | 32 (≈ 124 µM) | 64 (≈ 248 µM) | 64 (≈ 248 µM) | 64 (≈ 248 µM) | 128 (≈ 497 µM) | 32 (≈ 124 µM) | 64 (≈ 248 µM) | 64 (≈ 248 µM)
Ic1ccc(NCc2nc3ccccc3[nH]2)cc1 |  |  | 128 (≈ 367 µM) | 128 (≈ 367 µM) | 128 (≈ 367 µM) | 128 (≈ 367 µM) | 64 (≈ 183 µM) | 64 (≈ 183 µM) | 128 (≈ 367 µM) | 64 (≈ 183 µM) | 64 (≈ 183 µM) | 64 (≈ 183 µM) | 64 (≈ 183 µM) | 64 (≈ 183 µM) | 64 (≈ 183 µM)
Cc1ccc(NCc2nc3ccccc3[nH]2)cc1 |  |  | 128 (≈ 539 µM) | 64 (≈ 270 µM) | 256 (≈ 1080 µM) | 512 (≈ 2160 µM) | 32 (≈ 135 µM) | 64 (≈ 270 µM) | 128 (≈ 539 µM) | 64 (≈ 270 µM) | 64 (≈ 270 µM) | 64 (≈ 270 µM) | 32 (≈ 135 µM) | 16 (≈ 67.4 µM) | 32 (≈ 135 µM)
Fc1ccc(NCc2nc3ccccc3[nH]2)c(F)c1 |  |  | 64 (≈ 247 µM) | 64 (≈ 247 µM) | 32 (≈ 123 µM) | 64 (≈ 247 µM) | 16 (≈ 61.7 µM) | 16 (≈ 61.7 µM) | 64 (≈ 247 µM) | 32 (≈ 123 µM) | 32 (≈ 123 µM) | 32 (≈ 123 µM) | 32 (≈ 123 µM) | 16 (≈ 61.7 µM) | 64 (≈ 247 µM)
Clc1ccc(NCc2nc3ccccc3[nH]2)c(Cl)c1 |  |  | 64 (≈ 219 µM) | 64 (≈ 219 µM) | 32 (≈ 110 µM) | 64 (≈ 219 µM) | 64 (≈ 219 µM) | 32 (≈ 110 µM) | 64 (≈ 219 µM) | 32 (≈ 110 µM) | 64 (≈ 219 µM) | 128 (≈ 438 µM) | 32 (≈ 110 µM) | 64 (≈ 219 µM) | 32 (≈ 110 µM)
CCCN(Cc1nc2ccccc2[nH]1)c1ccc(C)cc1 |  |  | 256 (≈ 916 µM) | 256 (≈ 916 µM) | 128 (≈ 458 µM) | 128 (≈ 458 µM) | 128 (≈ 458 µM) | 128 (≈ 458 µM) | 128 (≈ 458 µM) | 64 (≈ 229 µM) | 128 (≈ 458 µM) | 128 (≈ 458 µM) | 64 (≈ 229 µM) | 128 (≈ 458 µM) | 128 (≈ 458 µM)
CCCCCCN(Cc1nc2ccccc2[nH]1)c1ccc(C)cc1 |  |  | 128 (≈ 398 µM) | 64 (≈ 199 µM) | 128 (≈ 398 µM) | 64 (≈ 199 µM) | 128 (≈ 398 µM) | 256 (≈ 796 µM) | 64 (≈ 199 µM) | 128 (≈ 398 µM) | 64 (≈ 199 µM) | 64 (≈ 199 µM) | 128 (≈ 398 µM) | 256 (≈ 796 µM) | 64 (≈ 199 µM)
CCCCCCCCN(Cc1nc2ccccc2[nH]1)c1ccc(C)cc1 |  |  | 128 (≈ 366 µM) | 16 (≈ 45.8 µM) | 32 (≈ 91.6 µM) | 128 (≈ 366 µM) | 32 (≈ 91.6 µM) | 128 (≈ 366 µM) | 64 (≈ 183 µM) | 16 (≈ 45.8 µM) | 16 (≈ 45.8 µM) | 64 (≈ 183 µM) | 32 (≈ 91.6 µM) | 64 (≈ 183 µM) | 16 (≈ 45.8 µM)
